The source made the active and inactive calls.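 Rule for the calls, unless noted: active = a full or partial loss of lipid-probe fluorescence in the fish gall bladder, intestine or both, judged by eye; inactive = no fluorescence loss, or compound toxic to the fish.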
What was measured:
[1] = inhibitors of TNFa-induced NFkB p65 translocation, primary screen, imaging, HUVEC, MLSMR starter and 10KST1 sets (AID 438;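 active = inhibition above 20% together with a positive visual image hit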;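 note: compound added about 3h40 before a 20 min TNFalpha stimulation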;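 for inhibition: signal is the nuclear over cytoplasmic p65 intensity ratio per well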); conditions: HUVEC TNFa-induced p65 nuclear translocation; cell count: measured here: nuclei count (cytotoxicity indicator), at 2.08 µM unless noted; inhibition: at 2 µM, stronger effect = higher value unless noted
[2] = inhibitors of E-selectin induction by TNFa, primary screen, imaging, HUVEC, immunofluorescence, MLSMR starter and 10KST1 sets (AID 487;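 active = visually confirmed hit in the image check and inhibition above 20%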;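 for inhibition: signal is fraction of cell area covered by stained E-selectin grains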;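 for nuclei count: 100% = median nuclei count of all wells on the same plate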); conditions: HUVEC TNFalpha-induced E-selectin immunofluorescence imaging, at 2 µM; inhibition: stronger effect = higher value; nuclei count: measured here: cell number, toxicity
[3] = DUSP6 inhibitors restoring Erk phosphorylation by chemical complementation, primary imaging in DUSP6-transfected HeLa (AID 609;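 active = compounds giving at least 50% inhibition in the cell-based MKP-3 phosphatase rescue imaging test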;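 for inhibition: phospho-Erk level distribution per well compared with pooled transfected vehicle control wells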); conditions: HeLa MKP-3 transfected, phospho-Erk imaging KS statistic, at 10 µM
[4] = molecular target: Dual specificity protein phosphatase 6 (Homo sapiens) (UniProt Q16828); test: as above; conditions: HeLa MKP-3 transfected, phospho-Erk imaging KS statistic, at 10 µM, stronger effect = higher value
[5] = molecular target: Voltage-gated potassium channel subunit beta-2 (Rattus norvegicus) (UniProt P62483); test: KvBeta enzyme negative modulators, primary screen, biochemical, NADPH fluorescence (AID 622;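 active = fluorescence slope higher than the sample average by over 3 SD, cut at about -0.22 in these data, passing the limit was not always enough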;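 note: slope of raw intensity against log time taken from 70 to 1610 s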); conditions: recombinant KvBeta, 4-cyanobenzaldehyde reduction, at 10 µM, stronger effect = higher value
[6] = molecular target: Voltage-gated potassium channel subunit beta-2 (Rattus norvegicus) (UniProt P62483); test: KvBeta positive modulators, primary screen, biochemical, NADPH fluorescence (AID 623;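 active = NADPH fluorescence slope more negative than the mean of all samples by about 3 SD, 99.7% confidence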;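 note: fluorescence intensity change per second fitted from 20 to 320 s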); conditions: Recombinant KvBeta, NADPH fluorescence decrease slope, 10 min; at 10 µM; stronger effect = lower value
[7] = molecular target: Alpha-2C adrenergic receptor (Homo sapiens) (UniProt P18825); test: modulators of alpha2C/GIRK thallium flux, primary screen, cell-based, HEK293 alpha2C/GIRK1/2 (AID 624;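 active = fluorescence slope after compound addition differing from the mean of all screened samples at 99.7% confidence, in either direction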;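 note: slope of fluorescence ratio to pre-addition baseline per second over 15 to 24 s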); conditions: thallium flux BTC fluorescence, at 10 µM, actives lie on both sides
[8] = inhibitors of larval lipid processing in zebrafish, primary screen, whole organism, PED6 fluorescence, gall bladder and intestine (AID 686); conditions: Zebrafish larvae PED6 lipid processing, fluorescence scoring;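 note: larvae 5 to 7 days old with five fish per well; signal comes from phospholipase A2 cleavage of quenched PED6 carried via bile; overnight exposure to compound and PED6 before scoring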
Procedure, shortened: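 Also added: quenched phospholipase substrate PED6, 100 nM final, ingested by larvae; System: zebrafish larvae, 5-7 d; Quantity: 5 larvae per well; Compound: 20 µM single dose; Schedule: overnight compound and PED6 incubation; Read-out: visual per-well fluorescence inhibition score; Measured by: By-eye fluorescence microscopy; Medium: E3.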

[9] = inhibitors of Chlamydomonas gravitaxis, primary screen, whole organism, Chlamydomonas reinhardtii, WT vs cilia-less mutant, absorbance, 96-well (AID 463189;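 active = inhibition at or above 50% relative to wild type and mutant plate controls; inactive = inhibition below 50%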;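 note: 0% = wild type cc124 cells in DMSO and 100% = ciliumless bld1 mutant cells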); conditions: OD600 absorbance, 2 days, at 10 µM, stronger effect = higher value
[10] = measured here: cell density z-score
[11] = measured here: nuclear c-Myc green intensity z-score
[12] = measured here: nuclear pErk red intensity z-score, stronger effect = higher value

Chain of Dual specificity protein phosphatase 6 (Homo sapiens) (Q16828 whole entry, looked up): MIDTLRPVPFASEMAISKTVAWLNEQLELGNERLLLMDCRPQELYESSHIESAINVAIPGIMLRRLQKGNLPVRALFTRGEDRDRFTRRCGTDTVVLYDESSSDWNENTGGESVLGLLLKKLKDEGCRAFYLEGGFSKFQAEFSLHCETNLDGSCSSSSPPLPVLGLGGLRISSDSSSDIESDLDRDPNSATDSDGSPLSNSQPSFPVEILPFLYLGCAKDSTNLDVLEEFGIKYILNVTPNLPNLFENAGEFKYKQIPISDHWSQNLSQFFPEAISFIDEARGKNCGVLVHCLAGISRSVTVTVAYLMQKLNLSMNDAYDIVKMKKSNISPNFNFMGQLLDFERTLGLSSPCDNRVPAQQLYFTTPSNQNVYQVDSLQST
Chain of Voltage-gated potassium channel subunit beta-2 (Rattus norvegicus) (P62483 whole entry, looked up): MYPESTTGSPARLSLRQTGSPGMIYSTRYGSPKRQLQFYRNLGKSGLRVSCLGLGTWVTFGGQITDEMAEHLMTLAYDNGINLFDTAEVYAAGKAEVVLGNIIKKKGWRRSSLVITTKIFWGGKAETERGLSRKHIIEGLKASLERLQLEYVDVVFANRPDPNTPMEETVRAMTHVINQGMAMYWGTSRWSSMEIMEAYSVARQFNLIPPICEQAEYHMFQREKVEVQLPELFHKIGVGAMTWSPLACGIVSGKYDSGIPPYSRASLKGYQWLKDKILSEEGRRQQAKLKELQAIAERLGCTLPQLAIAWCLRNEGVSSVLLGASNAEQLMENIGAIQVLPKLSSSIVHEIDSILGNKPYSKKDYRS
Chain of Alpha-2C adrenergic receptor (Homo sapiens) (P18825 whole entry, looked up): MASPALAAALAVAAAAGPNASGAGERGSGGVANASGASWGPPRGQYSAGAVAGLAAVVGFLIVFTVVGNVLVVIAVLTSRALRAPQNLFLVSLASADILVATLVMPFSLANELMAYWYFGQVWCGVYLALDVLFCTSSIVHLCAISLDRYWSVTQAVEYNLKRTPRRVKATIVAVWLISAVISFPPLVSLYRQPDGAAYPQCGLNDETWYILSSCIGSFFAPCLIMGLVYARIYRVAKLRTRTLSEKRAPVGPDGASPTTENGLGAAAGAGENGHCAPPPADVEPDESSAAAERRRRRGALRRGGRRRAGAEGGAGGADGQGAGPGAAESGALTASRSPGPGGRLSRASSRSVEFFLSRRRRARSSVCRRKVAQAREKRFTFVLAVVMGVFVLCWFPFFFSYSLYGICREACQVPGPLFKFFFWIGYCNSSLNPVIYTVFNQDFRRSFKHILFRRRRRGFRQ

| Compound | cell count [1] | inhibition [1] | inhibition [2] | nuclei count [2] [%] | z-score [3, 10] | z-score [3, 11] | z-score [3, 12] | inhibition [4] | fluorescence slope [5] | NADPH fluorescence slope [6] | slope [7] | outcome [8] | inhibition [9] | z-score ([3]; measured here: cell density z-score, cells stimulated with TPA for 15 min) | z-score ([3]; measured here: nuclear c-Myc green intensity z-score, cells stimulated with TPA for 15 min) | z-score ([3]; measured here: nuclear pErk red intensity z-score, stronger effect = higher value, cells stimulated with TPA for 15 min) |
| --- | --- | --- | --- | --- | --- | --- | --- | --- | --- | --- | --- | --- | --- | --- | --- | --- |
| O=C1c2ccccc2C(=O)N1Cc1nc2ccccc2c(=O)n1-c1cccnc1 | 485 | -17.5% (inactive) | 13.6% (inactive) | 113 | -1.74 | -0.21 | 1.85 | -4.27% (inactive) | -0.469 (inactive) | -1.2e-05 (inactive) | 0.00521 (inactive) | inactive | 6.55% (inactive) |  |  |  |
| CCC(=NCCOc1ccc(Cl)cc1)c1c(O)n(C)c(=O)n(C)c1=O | 555 | -7.6% (inactive) | -89.2% (inactive) | 99.1 | 0.38 | -2.81 | 0.837 | 13.2% (inactive) | -0.532 (inactive) | -0.00015 (inactive) | 0.0044 (inactive) | inactive | 19.1% (inactive) |  |  |  |
| COc1cccc(CN2CCN(C(=O)COc3ccc4ccccc4c3)CC2)c1 | 430 | -6% (inactive) | -195% (inactive) | 210 | -0.132 | -0.0858 | -0.507 | 11% (inactive) | -0.354 (inactive) | -4.1e-06 (inactive) | 0.00527 (inactive) | inactive | 16.5% (inactive) |  |  |  |
| CCCCCCn1c(O)c(C=Nc2c(C)n(C)n(-c3ccccc3)c2=O)c(=O)[nH]c1=O | 335 | -9.2% (inactive) | -82.5% (inactive) | 152 | -0.0314 | 0.533 | 1.54 | -7.01% (inactive) | -0.359 (inactive) | -0.000298 (inactive) | 0.00815 (inactive) | inactive | 5.18% (inactive) |  |  |  |
| CCC(=NCCN1CCCCC1)c1c(O)n(C)c(=O)n(C)c1=O | 605 | 0.7% (inactive) | -61.5% (inactive) | 154 | 0.767 | -1.21 | 0.171 | 7.83% (inactive) | -0.517 (inactive) | -3.9e-05 (inactive) | 0.00466 (inactive) | inactive | 18% (inactive) |  |  |  |
| O=c1[nH]c(=O)n(Cc2ccco2)c(O)c1C=NCCN1CCOCC1 | 680 | -12.4% (inactive) | -84.8% (inactive) | 179 | 0.97 | -1.61 | 0.194 | -8.95% (inactive) | -0.384 (inactive) | -2.1e-05 (inactive) | 0.00707 (inactive) | inactive | -10.1% (inactive) |  |  |  |
| Cn1c(O)c(C=NC2CCN(Cc3ccccc3)CC2)c(=O)n(C)c1=O | 440 | 1% (inactive) | -22.6% (inactive) | 136 | 0.0201 | 1.2 | 0.0643 | 4.25% (inactive) | -0.401 (inactive) | -1.9e-05 (inactive) | 0.00599 (inactive) | inactive | 0.967% (inactive) |  |  |  |
| CCN(CC)CCCNC(=O)c1c(O)c2ccccc2n(Cc2ccccc2)c1=O | 520 | -4.8% (inactive) | -10.6% (inactive) | 98.5 | 3.05 | 0.407 | -1.44 | 15.8% (inactive) | -0.425 (inactive) | -6.7e-06 (inactive) | 0.00401 (inactive) | inactive | -10.8% (inactive) |  |  |  |
| CC(=O)OC1(c2ccc(C)cc2)CN2CCC1c1ccccc12 (stereo not drawn) | 554 | -10% (inactive) | -198% (inactive) | 145 | 0.866 | 0.595 | 0.108 | 25.8% (inactive) | -0.502 (inactive) | -6.1e-05 (inactive) | 0.00515 (inactive) | inactive | 18.7% (inactive) |  |  |  |
| O=C(Nc1ccncc1)c1c(O)c2ccccc2n(Cc2ccccc2)c1=O | 544 | -4.5% [at 2 µM, stronger effect = higher value, 0% TNFa-plus-vehicle, 100% no-TNFa wells] (inactive) | -23.1% (inactive) | 145 |  |  |  | 10.5% [cells stimulated with TPA for 15 min] (inactive) | -0.32 (inactive) | 2.5e-05 (inactive) | 0.00467 (inactive) | inactive [screened at 20 µM (by protocol)] | 30.8% (inactive) | -0.126 | -1.62 | -0.473 |
| CCCSP1(=S)NCCCO1 (stereo not drawn) | 455 | -11.8% (inactive) | -157% (inactive) | 122 | 0.345 | -0.499 | -0.356 | -2.07% (inactive) | -0.54 (inactive) | -7.2e-05 (inactive) | 0.00464 (inactive) | inactive | 20.8% (inactive) |  |  |  |
| CC1(C)CC(=O)C(C=NCCN2CCN(C(=O)Cc3ccc(F)cc3)CC2)=C(O)C1 | 580 | 5.6% (inactive) | -57.7% (inactive) | 140 | 0.866 | 1.58 | -0.927 | 17.8% (inactive) | -0.481 (inactive) | -3.6e-05 (inactive) | 0.00584 (inactive) | inactive | -8.15% (inactive) |  |  |  |
| O=c1[nH]c(=O)n(Cc2ccccc2)c(O)c1C=NCCN1CCOCC1 | 639 | -25.9% (inactive) | -59.7% (inactive) | 156 | 0.666 | -2.11 | 2.73 | 2.71% (inactive) | -0.393 (inactive) | -1.2e-06 (inactive) | 0.00558 (inactive) | inactive | 0.831% (inactive) |  |  |  |
| C=CCn1c(O)c(C=Nc2ccc(N(CC)CC)cc2)c(=O)[nH]c1=O | 321 | 4.1% (inactive) | -65.7% (inactive) | 88.8 | -1.25 | 0.816 | -0.799 | -1.75% (inactive) | -0.321 (inactive) | -6.9e-05 (inactive) | 0.00606 (inactive) | inactive | 25.3% (inactive) |  |  |  |
| O=c1[nH]c(=O)n(Cc2ccccc2)c(O)c1C=NCCN1CCNCC1 | 548 | -7.6% (inactive) | -71.4% (inactive) | 125 | -0.72 | 0.623 | -0.0503 | 7.93% (inactive) | -0.51 (inactive) | -3.8e-05 (inactive) | 0.00654 (inactive) | inactive | -6.44% (inactive) |  |  |  |
| O=c1[nH]c(=O)n(CCc2ccccc2)c(O)c1C=NCCCn1ccnc1 | 364 | -0.9% (inactive) | -29% (inactive) | 94.5 | -0.281 | -0.0547 | 0.509 | -2.59% (inactive) | -0.581 (inactive) | 1.1e-06 (inactive) | 0.00497 (inactive) | inactive | 35.6% (inactive) |  |  |  |
| COCCOC(=O)C1=C(N)Oc2c(c(=O)oc3ccccc23)[C@@]12C(=O)Nc1ccccc12 | 600 | -9.7% (inactive) | -14.5% (inactive) | 105 | 0.613 | 0.851 | -1.5 | -2.29% (inactive) | -0.499 (inactive) | 2.1e-05 (inactive) | 0.00465 (inactive) | inactive | -16.3% (inactive) |  |  |  |
| CCCCC1(CN2CCCC2=O)C(=O)NC(=O)NC1=O | 325 | -24.8% (inactive) | -135% (inactive) | 118 | 0.342 | -1.01 | -1.02 | 3.5% (inactive) | -0.467 (inactive) | 1.5e-05 (inactive) | 0.00649 (inactive) | inactive | 32.8% (inactive) |  |  |  |
| CN1CC=C2C(C#N)=C(N)C(C#N)(C#N)C(c3ccncc3)C2C1 (stereo not drawn) | 568 | -17% (inactive) | 30.3% (inactive) | 179 | -0.865 | 3.38 | -0.482 | 67.6% (inactive) | -0.392 (inactive) | -5.3e-05 (inactive) | 0.00203 (inactive) | inactive | 11.3% (inactive) |  |  |  |
| CC1CCC(C(C)C)C(OP(N)(=O)c2ccccc2)C1 (stereo not drawn) | 413 | -4.7% (inactive) | -225% (inactive) | 189 | 1.77 | -0.238 | 0.0184 | 36.1% (inactive) | -0.406 (inactive) | -7.4e-05 (inactive) | 0.00486 (inactive) | inactive | 1.67% (inactive) |  |  |  |
| COCCOC(=O)c1c(N)n(Cc2ccco2)c2nc3ccccc3nc12 | 431 | -13% (inactive) | -107% (inactive) | 162 | 0.196 | -0.0973 | 1.79 | 0.671% (inactive) | -0.0308 (inactive) | -7.2e-06 (inactive) | 0.00535 (inactive) | inactive | 15% (inactive) |  |  |  |

— PubChem BioAssay
